High-throughput results (PubChem BioAssay)
ASAP1 GAP inh = inhibitors of human ASAP1 ArfGAP activity; Q9ULH1; ASAP1-stimulated ARF1 GTP hydrolysis, GDP FP detection; inhibition, % at 16.5 µM; 360,000 tested, 0.19% active; AID 624377; in the data active = inhibition above about 25%
Target sequence (Q9ULH1 325-724 limits assumed): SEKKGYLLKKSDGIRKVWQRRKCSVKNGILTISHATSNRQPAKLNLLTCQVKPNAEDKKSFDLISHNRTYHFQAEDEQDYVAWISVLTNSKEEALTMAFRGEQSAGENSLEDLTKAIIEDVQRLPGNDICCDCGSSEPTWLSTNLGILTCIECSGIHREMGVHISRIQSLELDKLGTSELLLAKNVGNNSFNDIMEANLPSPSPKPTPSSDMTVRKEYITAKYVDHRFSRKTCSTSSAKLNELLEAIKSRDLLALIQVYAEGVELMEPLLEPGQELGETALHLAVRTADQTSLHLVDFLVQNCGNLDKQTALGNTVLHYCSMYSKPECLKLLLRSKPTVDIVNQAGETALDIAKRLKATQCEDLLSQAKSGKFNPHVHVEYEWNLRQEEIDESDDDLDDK
esBAF inh = blocks esBAF chromatin remodeling in mouse ES cells. Bmi1-luciferase knock-in reporter, 24 h; 100% = twice the neutral-well signal. reporter increase, % at 12.5 µM. 350,000 tested, 2% active. AID 602393; in the data active = activation above about 40%; inconclusive = no clear call, values can overlap the other calls;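 also: a rise in the Bmi1 reporter signal indicates esBAF inhibition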
ARFGAP1 inhibitor = inhibits rat ARF GTPase activating protein 1 | Arfgap1-stimulated ARF1 GTP hydrolysis, GDP FP detection | inhibition, % at 16.5 µM | 360,000 tested, 0.26% active | Q62848;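 active = inhibition above a per-plate limit, mean inhibition of low control wells plus 3 SD, cut at about 25% in these data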
Target sequence (Q62848 1-136 limits assumed): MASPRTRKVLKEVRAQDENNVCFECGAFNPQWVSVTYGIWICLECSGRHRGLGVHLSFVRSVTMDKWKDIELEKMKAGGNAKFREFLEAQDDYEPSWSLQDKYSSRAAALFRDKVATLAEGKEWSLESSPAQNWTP
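Replicates: Single well per compound | Assay system: Truncated rat Arfgap1 GAP domain | Control set: No-Arfgap1 wells (100%) versus DMSO full-reaction wells (0%) | Times: Enzyme reaction 120 min at 25 °C after 20 min preincubation | Reagent: Human ARF1(Δ1-17)-GTP substrate | Measured by: Tracer-displacement fluorescence polarization with EDTA stop, 620/688 nm | Measure: Percent inhibition of Arfgap1-stimulated GTP hydrolysis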
SMARCA2 act = activators of SMARCA2 function; MG213 cells, MMTV-luciferase reporter, dexamethasone, overnight; activation, % at 9.1 µM; 370,000 tested, 1% active; AID 652017; in the data active = activation above about 7.8%
Each line names hits and unclear results; the compound was inactive in the other large screens. Rows were chosen to be rich in hits. Some 2.6% of all compounds tested hit in one or more screens of this group.

C[C@@H]1CCCCO[C@@H](CN(C)C(=O)Cc2ccccc2)[C@H](C)CN([C@H](C)CO)C(=O)c2cc(NS(=O)(=O)c3ccc(F)cc3)ccc2O1	none (no result: ASAP1 GAP inh, ARFGAP1 inhibitor, SMARCA2 act)
C[C@@H]1CCCCO[C@@H](CN(C)S(C)(=O)=O)[C@@H](C)CN([C@H](C)CO)C(=O)c2cc(NS(C)(=O)=O)ccc2O1	none (no result: ASAP1 GAP inh, ARFGAP1 inhibitor, SMARCA2 act)
COc1ccc(-c2nn(-c3ccccc3)cc2C#N)cc1	esBAF inh 45
CN(C)CCNc1ncnc2sc(-c3ccccc3)cc12	none
C[C@@H]1CCCCO[C@H](CN(C)C(=O)C2CCCCC2)[C@@H](C)CN([C@@H](C)CO)C(=O)c2cc(NS(=O)(=O)c3cccs3)ccc2O1	none (no result: ASAP1 GAP inh, ARFGAP1 inhibitor, SMARCA2 act)
O=C(c1ccc(Cl)cc1Cl)N1CCOCC1	none
CC(=O)Nc1ccc(S(=O)(=O)NCCC(=O)NCCc2ccc(F)cc2)cc1	none (no result: esBAF inh)
Cc1ccc2c(c1)COc1c3ccc(C(=O)NCCO)cc3nn1-2	esBAF inh 62
O=C(Nc1nnc(SCc2ccccc2F)s1)C1=COCCO1	none
CCCNC(=O)N1[C@@H]2Cn3c(ccc(-c4cccc(OC)c4)c3=O)[C@H]1[C@@H](C(=O)NC1CCC1)[C@@H]2CO	none (no result: ASAP1 GAP inh, ARFGAP1 inhibitor, SMARCA2 act)
Cc1noc(C)c1S(=O)(=O)Nc1ccc2c(c1)C(=O)N([C@@H](C)CO)C[C@@H](C)[C@@H](CN(C)Cc1ccc(C(F)(F)F)cc1)OCCCC[C@H](C)O2	none (no result: ASAP1 GAP inh, ARFGAP1 inhibitor, SMARCA2 act)
NC(=NCc1ccco1)NC(=O)c1ccc(Cl)cc1	esBAF inh 49.0
CCc1sc(C(=O)Nc2ccc(NC(C)=O)cc2)cc1C	none (no result: esBAF inh)
Cc1noc(C)c1NC(=O)N(C)C[C@@H]1Oc2ncc(C#CC3CC3)cc2C(=O)N([C@@H](C)CO)C[C@H]1C	esBAF inh 52 (no result: ASAP1 GAP inh, ARFGAP1 inhibitor, SMARCA2 act)
O=C(COC(=O)C1CC2CCCC(C1)C2=O)Nc1nc(-c2ccc(F)c(F)c2)cs1 (configuration not stated)	esBAF inh 70.0
CC(=O)C(C)Oc1ccc2c3c(c(=O)oc2c1)CCCCC3 (configuration not stated)	esBAF inh 66
CC(C)NC(=O)N(C)C[C@H]1Oc2ncc(-c3ccc(C(=O)N(C)C)cc3)cc2C(=O)N([C@@H](C)CO)C[C@@H]1C	none (no result: ASAP1 GAP inh, ARFGAP1 inhibitor, SMARCA2 act)
COCC#Cc1ccc2c(c1)O[C@H](CN(C)S(=O)(=O)c1cccc(OC)c1)[C@H](C)CN([C@@H](C)CO)S2(=O)=O	none (no result: ASAP1 GAP inh, ARFGAP1 inhibitor, SMARCA2 act)
CN(C)c1ccc(NC(=O)N2CCOCC2)cc1	esBAF inh 55
COCCN=C1Sc2nc3cc(C)c(C)cc3cc2CN1Cc1cccs1	none
C/C(=N\NC(=O)c1ccc2c(c1)OCCO2)c1ccccc1	none
COc1ccc(-c2nc3c4ccccc4ccn3c2Cc2cccc(F)c2)cc1OC	esBAF inh 41
C[C@H](CO)N1C[C@H](C)[C@@H](CN(C)C(=O)Nc2ccc(F)cc2)Oc2ccc(NC(=O)Nc3ccccc3)cc2CC1=O	none (no result: ASAP1 GAP inh, ARFGAP1 inhibitor, SMARCA2 act)
COc1ccc2sc3ccccc3c(=O)c2c1	none
CCN(CC)S(=O)(=O)c1ccc2oc(Nc3ccc(OC)cc3OC)nc2c1	none
Cn1c2ccccc2c2ncn(CCC3=CCCCC3)c(=O)c21	esBAF inh 74
Cc1noc(C)c1S(=O)(=O)N(C)C[C@@H]1OCCCC[C@@H](C)Oc2ccc(NS(C)(=O)=O)cc2C(=O)N([C@H](C)CO)C[C@@H]1C	none (no result: ASAP1 GAP inh, ARFGAP1 inhibitor, SMARCA2 act)
Fc1cccc(CSc2ncnc3c2ncn3C2CCCCO2)c1 (configuration not stated)	esBAF inh 82.6
CO[C@H]1CN(C)C(=O)c2ccc(NS(=O)(=O)c3ccccc3)cc2OC[C@@H](C)N(C)C[C@@H]1C	none (no result: ASAP1 GAP inh, ARFGAP1 inhibitor, SMARCA2 act)
COc1ccc(-c2cc(-c3cc(OC)ccc3O)[nH]n2)cc1	esBAF inh 53.6
O=C(CSc1nnc(-c2ccccc2O)o1)N1CCCCC1	none
CCCc1cc(C(=O)Nc2ccc(F)c(Cl)c2)no1	none
S=C(NCc1ccc2c(c1)OCO2)Nc1ccc2nsnc2c1	esBAF inh 56.1
O=C(Nc1ccc2c3c(cccc13)CC2)c1ccc(Br)o1	esBAF inh 79
CCCC(=O)Nc1ccc2c(c1)C(=O)N(C)C[C@H](OC)[C@H](C)CN(C)[C@H](C)CO2	none (no result: ASAP1 GAP inh, ARFGAP1 inhibitor, SMARCA2 act)
O=C(Cc1cccs1)NCc1ccc(Cl)cc1Cl	esBAF inh 66
O=C(C[C@H]1CC[C@@H](NC(=O)Nc2ccccc2F)[C@@H](CO)O1)NCc1ccc(Cl)cc1	none (no result: ASAP1 GAP inh, ARFGAP1 inhibitor, SMARCA2 act)
Cc1ccccc1-c1nnc(-c2cccs2)o1	esBAF inh 42.1
O=C(Nc1ccc(Cl)c(Cl)c1)N[C@H]1CC[C@@H](CCn2cc(C3CCCCC3)nn2)O[C@@H]1CO	none (no result: ASAP1 GAP inh, ARFGAP1 inhibitor, SMARCA2 act)
NNc1nc2c(-c3ccc(F)cc3)nnn2c2ccccc12	none
OC(c1cccc(F)c1)c1ncc(-c2ccc3ccccc3c2)[nH]1 (configuration not stated)	esBAF inh 74
CCOc1ccc(-c2n[nH]c(C(=O)NN)c2C)cc1	esBAF inh 55.4
CCOC(=O)Nc1ccc2c(c1)Cc1cc([N+](=O)[O-])ccc1-2	esBAF inh 75
Cc1ccc(C2=NN3C(C(=O)c4ccccc4)Oc4ccccc4C3C2)cc1 (configuration not stated)	esBAF inh 68
Cc1[nH]nc2c1C(c1ccoc1)C(C#N)=C(N)O2 (configuration not stated)	none (no result: esBAF inh)
Cc1ccc(C(=O)Nc2ccc(N3CCOCC3)cc2)cc1	esBAF inh 56.3
COc1ccc(-c2cn3ccccc3n2)cc1	none
CC(=O)c1cccc(NC(=O)C2C(c3ccccc3)C2(Cl)Cl)c1 (configuration not stated)	none (no result: esBAF inh)
O=C(C[C@@H]1CC[C@@H]2[C@H](COC[C@@H](O)CN2C(=O)Nc2cccc(Cl)c2)O1)NCC1CCCCC1	none (no result: ASAP1 GAP inh, ARFGAP1 inhibitor, SMARCA2 act)
CC(C)NC(=O)N[C@@H]1C=C[C@H](CC(=O)NCCN2CCCC2)O[C@@H]1CO	none (no result: ASAP1 GAP inh, ARFGAP1 inhibitor, SMARCA2 act)
CC(=O)N(C)C[C@H]1Oc2ncc(-c3ccccc3C)cc2C(=O)N([C@@H](C)CO)C[C@H]1C	none (no result: ASAP1 GAP inh, ARFGAP1 inhibitor, SMARCA2 act)
Cc1noc(C)c1S(=O)(=O)Nc1ccc2c(c1)C(=O)N([C@@H](C)CO)C[C@H](C)[C@H](CN(C)Cc1ccc(C(F)(F)F)cc1)O2	none (no result: ASAP1 GAP inh, ARFGAP1 inhibitor, SMARCA2 act)
COc1ccc(-n2sc3ccc(F)cc3c2=O)cc1	none
COc1ccc(-c2ccc(SCC(=O)N3CC(=O)Nc4ccccc43)nn2)cc1	esBAF inh 49
CCSc1nnc(NC(=O)C2CCCCC2)s1	esBAF inh 44
C#CCn1cccc(C(=O)Nc2ccc(OC)cc2)c1=O	esBAF inh 53
O=C(NC(=S)Nc1ccc(Cl)cn1)c1cccs1	esBAF inh 72.0
Clc1nc2ccccc2cc1-c1nnn(-c2ccccc2)n1	esBAF inh 62
C[C@@H]1CN([C@@H](C)CO)C(=O)c2cccc(NC(=O)C3CCCCC3)c2O[C@H]1CN(C)Cc1ccc(C(=O)O)cc1	none (no result: ASAP1 GAP inh, ARFGAP1 inhibitor, SMARCA2 act)
COc1ccc(-c2nc(N)nc(N)n2)c(O)c1	esBAF inh 48
CCCNC(=O)C[C@@H]1CC[C@H]2[C@@H](COc3ccc(NC(=O)c4ccc(C(F)(F)F)cc4)cc3C(=O)N2C)O1	none (no result: ASAP1 GAP inh, ARFGAP1 inhibitor, SMARCA2 act)
CCOC(=O)Cc1csc(NC(=O)c2cccs2)n1	esBAF inh 63
O=C(/C=C1\NCC2c3ccccc3CCN2C1=O)c1ccccc1 (configuration not stated)	esBAF inh 48.8
Cc1c(C#N)c2ccccc2n1CC(=O)NCCc1c[nH]c2ccccc12	none
CCN(CC)c1ccc(/C=C2\SC(N)=NC2=O)cc1	esBAF inh 49
CC(=O)Nc1cc2c(cc1Br)-c1ccccc1C2	esBAF inh 56
Clc1ccc(Nc2nc(-c3cccnc3)cs2)cc1	esBAF inh 54.5
